Laboratory results: ChEMBL document CHEMBL3414528, “Novel naftopidil-related derivatives and their biological effects as alpha1-adrenoceptors antagonists and antiproliferative agents” (Eur J Med Chem, 2015)
Activity calls are given as the source filed them. The rule behind the calls is not given here.

Experiments:
PC-3 [1] = assay: Induction of apoptosis in human PC3 cells assessed as total apoptotic cells at 20 uM after 24 hrs by annexin V/propidium iodide staining-based flow cytometry; format: functional
In short: (§1)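 Phosphatidylserine exposure in PC-3 cells after 24 h at 0, 5, 10, 20 or 30 μM, by Alexa Fluor 488 annexin V/PI double staining and flow cytometry; early apoptotic = AV+/PI−, late apoptotic or dead = AV+/PI+.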

[2] = Cell cycle arrest in human PC3 cells assessed as accumulation at G2/M phase at 20 uM after 24 hrs by propidium iodide staining-based flow cytometry (reference value: 33.04%); format: functional; conditions: PC-3
In short: (§2)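 PC-3 cells given compound at 5, 10, 15, 20 or 30 μM, or 0.1% DMSO vehicle, for 24 h; stained with propidium iodide and analysed by flow cytometry for G0/G1, S and G2/M fractions.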

PC-3 [3] = assay: Induction of apoptosis in human PC3 cells assessed as total apoptotic cells at 10 uM after 24 hrs by annexin V/propidium iodide staining-based flow cytometry; format: functional; in short: as §1
[4] = Cell cycle arrest in human PC3 cells assessed as accumulation at S phase at 15 uM after 24 hrs by propidium iodide staining-based flow cytometry (reference value: 27.26%); format: functional; conditions: PC-3; in short: as §2
[5] = Cell cycle arrest in human PC3 cells assessed as accumulation at S phase at 5 uM after 24 hrs by propidium iodide staining-based flow cytometry (reference value: 27.26%); format: functional; conditions: PC-3; in short: as §2
[6] = Cell cycle arrest in human PC3 cells assessed as accumulation at G0/G1 phase at 5 uM after 24 hrs by propidium iodide staining-based flow cytometry (reference value: 39.20%); format: functional; conditions: PC-3; in short: as §2
[7] = biological target: T1, Alpha-1B adrenergic receptor (Rattus norvegicus, UniProt P15823); assay: Antagonist activity at Sprague-Dawley rat spleen adrenergic alpha-1B receptor after 20 mins; conditions: read-out: pA2 (converted)
T1 sequence (P15823 whole entry): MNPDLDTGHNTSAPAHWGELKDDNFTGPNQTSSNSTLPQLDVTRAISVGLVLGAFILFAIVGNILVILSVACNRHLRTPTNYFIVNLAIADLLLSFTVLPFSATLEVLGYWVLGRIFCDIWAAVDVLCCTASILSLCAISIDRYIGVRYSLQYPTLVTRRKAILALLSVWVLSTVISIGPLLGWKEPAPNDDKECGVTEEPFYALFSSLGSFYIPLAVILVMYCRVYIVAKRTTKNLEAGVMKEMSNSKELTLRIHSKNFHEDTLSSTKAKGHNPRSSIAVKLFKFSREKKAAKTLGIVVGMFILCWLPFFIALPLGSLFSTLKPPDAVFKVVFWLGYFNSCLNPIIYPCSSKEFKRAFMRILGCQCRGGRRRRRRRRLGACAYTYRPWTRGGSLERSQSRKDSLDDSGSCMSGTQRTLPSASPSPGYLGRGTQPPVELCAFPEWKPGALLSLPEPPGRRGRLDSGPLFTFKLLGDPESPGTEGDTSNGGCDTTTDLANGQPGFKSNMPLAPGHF
In short: (§3)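 Isolated rat tissues (prostatic vas deferens, spleen, thoracic aorta) contracted with cumulative norepinephrine; concentration-response curves recorded in presence of increasing antagonist concentrations, antagonism read as rightward curve shift. Mean ± SEM of five to eight separate experiments.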

[8] = Induction of apoptosis in human PC3 cells assessed as upregulation of caspase3 level after 24 hrs by Western blotting analysis; format: functional, cell-based; conditions: PC-3
In short: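 PC-3 cells exposed for 24 h to 0, 1, 5, 10, 20 or 30 μM; Bax, Bcl-2 and activated caspase-3 measured by Western blot, reported as Bax/Bcl-2 value.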

Rattus norvegicus = organism: Rattus norvegicus; assay: Selectivity ratio for Sprague-Dawley rat thoracic aorta adrenergic alpha-1D receptor to Sprague-Dawley rat prostatic vas deferens adrenergic alpha-1A receptor
PC-3 [9] = assay: Induction of apoptosis in human PC3 cells assessed as early apoptotic cells at 30 uM after 24 hrs by annexin V/propidium iodide staining-based flow cytometry (reference value: 5.7%); format: functional; in short: as §1
[10] = Cytotoxicity against human PC3 cells after 48 hrs by WST-8 assay; format: functional, cell-based; conditions: PC-3, 48 h
PC-3 [11] = assay: Induction of apoptosis in human PC3 cells assessed as late apoptotic cells at 20 uM after 24 hrs by annexin V/propidium iodide staining-based flow cytometry (reference value: 2.1%); format: functional; in short: as §1
PC-3 [12] = assay: Inhibition of norepinephrine-induced cell proliferation in human PC3 cells at 1.5 to 100 uM by WST-8 assay; format: functional, cell-based
In short: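 PC-3 cells treated with compound at 100, 75, 50, 25, 12.5, 6.25, 3.0 and 1.5 μM alone or together with norepinephrine (20 or 50 μM); viability by WST-8. Mean ± SEM, two-way ANOVA with post-hoc tests.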

[13] = biological target: T2, Alpha-1A adrenergic receptor (Rattus norvegicus, UniProt P43140); assay: Antagonist activity at Sprague-Dawley rat prostatic vas deferens adrenergic alpha-1A receptor after 20 mins; conditions: read-out: pA2 (converted); in short: as §3
T2 sequence (P43140 whole entry): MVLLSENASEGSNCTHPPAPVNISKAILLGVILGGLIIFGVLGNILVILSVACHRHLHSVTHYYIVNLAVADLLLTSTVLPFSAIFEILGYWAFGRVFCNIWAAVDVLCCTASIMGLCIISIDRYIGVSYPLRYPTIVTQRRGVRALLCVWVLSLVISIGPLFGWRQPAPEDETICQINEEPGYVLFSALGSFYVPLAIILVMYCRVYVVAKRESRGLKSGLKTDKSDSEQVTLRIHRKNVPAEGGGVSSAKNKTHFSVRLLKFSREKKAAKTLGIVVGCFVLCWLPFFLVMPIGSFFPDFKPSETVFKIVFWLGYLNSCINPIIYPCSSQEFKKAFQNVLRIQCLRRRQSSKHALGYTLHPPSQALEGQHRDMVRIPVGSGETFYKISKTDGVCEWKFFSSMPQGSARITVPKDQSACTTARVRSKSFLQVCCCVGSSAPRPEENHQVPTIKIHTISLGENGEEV

- Kb [7]: 141 nM
- Kb [13]: 7.41 nM
Structure (SMILES): COc1ccccc1N1CCN(CCCNC(=O)c2cc3ccccc3n2Cc2ccccc2)CC1
- Activity (PC-3 [1]): 62.7%
- Activity [2]: 16.2%
- Activity (PC-3 [3]): 51.1%
- Activity [4]: 14.5%
- Activity [5]: 23.7%
- Activity [6]: 42.8%
- Activity [8]: Dose-dependent effect
- Ratio (Rattus norvegicus): 2.6
- Activity (PC-3 [9]): 50.4%
- IC50 [10]: 15700 nM
- Activity (PC-3 [11]): 17.8%
- inhibition (PC-3 [12]): Active
